The source of these data is ChEMBL document CHEMBL4428062, “Human Toll-like Receptor (TLR) 8-Specific Agonistic Activity in Substituted Pyrimidine-2,4-diamines” (J Med Chem, 2016).

For orientation: EC50 means the concentration at which the effect is half-maximal.

The source made the active and inactive calls. The calls are words filed in the database; no cut-off is given here.

The target in assay [1] is T1, Toll-like receptor 8 (Homo sapiens) (UniProt Q9NR97).
T1 sequence (whole entry): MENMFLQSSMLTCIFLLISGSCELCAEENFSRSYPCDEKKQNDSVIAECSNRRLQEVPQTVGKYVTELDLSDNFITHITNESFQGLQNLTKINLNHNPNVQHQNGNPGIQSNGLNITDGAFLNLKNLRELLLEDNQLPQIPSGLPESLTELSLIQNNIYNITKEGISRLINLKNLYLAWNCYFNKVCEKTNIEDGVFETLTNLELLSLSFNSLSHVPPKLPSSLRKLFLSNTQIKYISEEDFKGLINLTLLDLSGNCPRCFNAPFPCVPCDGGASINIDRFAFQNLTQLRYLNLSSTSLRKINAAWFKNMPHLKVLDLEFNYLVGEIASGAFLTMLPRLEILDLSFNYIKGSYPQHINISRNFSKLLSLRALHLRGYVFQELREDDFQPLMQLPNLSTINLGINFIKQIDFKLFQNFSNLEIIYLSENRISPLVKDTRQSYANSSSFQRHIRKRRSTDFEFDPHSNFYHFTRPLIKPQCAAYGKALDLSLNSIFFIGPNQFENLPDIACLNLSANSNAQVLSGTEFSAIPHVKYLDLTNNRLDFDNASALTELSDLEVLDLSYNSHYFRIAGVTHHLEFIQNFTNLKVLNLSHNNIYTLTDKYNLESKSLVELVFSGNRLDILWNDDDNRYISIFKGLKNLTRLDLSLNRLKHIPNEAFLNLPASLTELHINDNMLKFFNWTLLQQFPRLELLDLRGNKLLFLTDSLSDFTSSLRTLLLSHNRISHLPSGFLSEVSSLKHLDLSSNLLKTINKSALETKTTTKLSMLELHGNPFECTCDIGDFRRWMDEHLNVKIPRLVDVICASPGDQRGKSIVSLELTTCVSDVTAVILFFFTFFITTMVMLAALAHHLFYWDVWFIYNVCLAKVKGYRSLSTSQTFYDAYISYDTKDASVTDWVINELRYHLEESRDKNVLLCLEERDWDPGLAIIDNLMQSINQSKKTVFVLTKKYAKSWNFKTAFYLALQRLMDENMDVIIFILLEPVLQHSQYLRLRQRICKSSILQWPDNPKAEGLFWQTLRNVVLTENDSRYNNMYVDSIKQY
In words: (§1) Agonist activity at TLR8 in human PBMC assessed as increase in TNF-alpha production after 16 hrs by immunoassay. In outline: (§2)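 Freshly isolated human PBMC from venipuncture blood (informed consent), 10^5 cells/well, stimulated 16 h with graded concentrations of compound. Supernatants collected by centrifugation and cytokines quantified in duplicate with a multiplexed cytokine/chemokine magnetic bead array.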

In assay [2] the target is T1, Toll-like receptor 8 (Homo sapiens). The experiment in a line: Agonist activity at TLR8 in human PBMC assessed as Th1-biased stimulatory activity measured as IL-12 release after 16 hrs by immunoassay. In outline:
as §2

For assay [3], the target named is Toll-like receptor 4 (Homo sapiens) (UniProt O00206). The experiment in a line: Agonist activity at human TLR4 expressed in HEK293 cells assessed as induction of NF-kappaB activity by secreted alkaline phosphatase reporter gene assay. The assay is classed as cell-based. Summed up:
(§3)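 HEK293 reporter lines stably co-transfected with the respective human TLR and an NF-κB/AP-1-driven secreted alkaline phosphatase gene, kept in selection medium. About 10^5 cells/ml were incubated with graded concentrations of stimuli. Supernatant sAP was read spectrophotometrically at 620 nm using a chromogenic substrate in detection medium. EC50 was taken as the arithmetic mean of quadruplicate samples.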
A general note: Reporter assays use an easily measured gene product as a stand-in for the process of interest.

Assay [4] addresses Toll-like receptor 3 (Homo sapiens) (UniProt O15455). The experiment in a line: Agonist activity at human TLR3 expressed in HEK293 cells assessed as induction of NF-kappaB activity by secreted alkaline phosphatase reporter gene assay. The assay is classed as cell-based. Summed up:
as §3

In assay [5] the target is T2, Toll-like receptor 9 (Homo sapiens) (UniProt Q9NR96).
T2 sequence (whole entry): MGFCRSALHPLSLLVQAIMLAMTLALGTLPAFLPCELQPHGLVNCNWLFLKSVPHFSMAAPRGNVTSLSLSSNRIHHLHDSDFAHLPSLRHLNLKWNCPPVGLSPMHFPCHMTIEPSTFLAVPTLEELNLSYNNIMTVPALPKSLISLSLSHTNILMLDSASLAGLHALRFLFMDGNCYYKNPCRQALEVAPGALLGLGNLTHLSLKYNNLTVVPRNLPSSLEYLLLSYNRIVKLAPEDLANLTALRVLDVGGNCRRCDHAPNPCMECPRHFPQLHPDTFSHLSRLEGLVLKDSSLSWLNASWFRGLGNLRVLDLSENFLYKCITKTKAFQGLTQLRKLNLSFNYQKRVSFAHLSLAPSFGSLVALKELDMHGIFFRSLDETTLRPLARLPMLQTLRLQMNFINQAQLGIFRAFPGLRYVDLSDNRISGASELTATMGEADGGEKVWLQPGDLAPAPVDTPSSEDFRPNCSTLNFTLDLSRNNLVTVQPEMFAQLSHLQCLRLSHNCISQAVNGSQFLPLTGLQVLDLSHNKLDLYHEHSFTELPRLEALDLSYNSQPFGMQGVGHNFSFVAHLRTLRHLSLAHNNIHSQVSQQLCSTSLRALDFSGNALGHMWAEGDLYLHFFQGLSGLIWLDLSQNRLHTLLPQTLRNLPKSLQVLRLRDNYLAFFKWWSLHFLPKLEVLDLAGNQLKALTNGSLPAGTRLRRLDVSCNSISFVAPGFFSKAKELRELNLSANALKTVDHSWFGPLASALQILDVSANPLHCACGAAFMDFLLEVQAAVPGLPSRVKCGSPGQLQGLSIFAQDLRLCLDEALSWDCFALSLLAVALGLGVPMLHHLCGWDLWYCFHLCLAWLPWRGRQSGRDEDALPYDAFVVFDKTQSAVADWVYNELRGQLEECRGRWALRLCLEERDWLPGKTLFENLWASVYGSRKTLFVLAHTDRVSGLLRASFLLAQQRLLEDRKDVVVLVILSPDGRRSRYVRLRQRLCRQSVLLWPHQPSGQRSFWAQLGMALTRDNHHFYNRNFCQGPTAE
The experiment in a line: Agonist activity at human TLR9 expressed in HEK293 cells assessed as induction of NF-kappaB activity by secreted alkaline phosphatase reporter gene assay. Type of assay: cell-based. In outline: as §3

The target of assay [6] is T1, Toll-like receptor 8 (Homo sapiens). In words: Agonist activity at TLR8 in human PBMC assessed as induction of IL-6 levels after 16 hrs by immunoassay. Summed up:
as §2

The target in the next assay is T3, Toll-like receptor 8 (Homo sapiens, UniProt Q9NR97).
T3 sequence (Q9NR97 whole entry): T1 sequence (whole entry)
The description is as §1. In outline:
as §2

Chain of Toll-like receptor 3 (Homo sapiens) (O15455 whole entry): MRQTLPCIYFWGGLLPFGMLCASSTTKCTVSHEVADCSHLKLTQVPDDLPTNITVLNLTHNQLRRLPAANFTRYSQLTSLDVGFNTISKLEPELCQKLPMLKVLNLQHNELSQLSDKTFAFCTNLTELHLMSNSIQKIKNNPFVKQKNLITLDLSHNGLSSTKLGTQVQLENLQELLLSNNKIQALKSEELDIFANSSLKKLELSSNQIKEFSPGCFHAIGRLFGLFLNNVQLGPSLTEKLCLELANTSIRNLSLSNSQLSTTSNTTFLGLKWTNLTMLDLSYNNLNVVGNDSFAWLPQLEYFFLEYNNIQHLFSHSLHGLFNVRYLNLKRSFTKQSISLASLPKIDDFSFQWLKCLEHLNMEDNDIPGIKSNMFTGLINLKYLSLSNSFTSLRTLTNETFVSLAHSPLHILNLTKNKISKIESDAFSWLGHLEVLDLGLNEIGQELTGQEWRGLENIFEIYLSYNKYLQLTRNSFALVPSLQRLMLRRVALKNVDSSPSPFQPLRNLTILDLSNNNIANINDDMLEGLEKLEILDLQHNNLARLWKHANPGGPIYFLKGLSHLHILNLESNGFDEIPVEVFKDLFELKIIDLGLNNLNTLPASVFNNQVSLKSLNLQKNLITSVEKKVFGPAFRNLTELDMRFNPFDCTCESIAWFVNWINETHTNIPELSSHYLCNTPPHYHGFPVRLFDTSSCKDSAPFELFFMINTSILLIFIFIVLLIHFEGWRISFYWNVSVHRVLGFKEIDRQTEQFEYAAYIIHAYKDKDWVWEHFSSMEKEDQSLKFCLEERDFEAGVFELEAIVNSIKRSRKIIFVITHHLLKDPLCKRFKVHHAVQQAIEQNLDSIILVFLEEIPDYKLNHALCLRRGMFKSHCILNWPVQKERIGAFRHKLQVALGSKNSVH
Chain of Toll-like receptor 4 (Homo sapiens) (O00206 whole entry): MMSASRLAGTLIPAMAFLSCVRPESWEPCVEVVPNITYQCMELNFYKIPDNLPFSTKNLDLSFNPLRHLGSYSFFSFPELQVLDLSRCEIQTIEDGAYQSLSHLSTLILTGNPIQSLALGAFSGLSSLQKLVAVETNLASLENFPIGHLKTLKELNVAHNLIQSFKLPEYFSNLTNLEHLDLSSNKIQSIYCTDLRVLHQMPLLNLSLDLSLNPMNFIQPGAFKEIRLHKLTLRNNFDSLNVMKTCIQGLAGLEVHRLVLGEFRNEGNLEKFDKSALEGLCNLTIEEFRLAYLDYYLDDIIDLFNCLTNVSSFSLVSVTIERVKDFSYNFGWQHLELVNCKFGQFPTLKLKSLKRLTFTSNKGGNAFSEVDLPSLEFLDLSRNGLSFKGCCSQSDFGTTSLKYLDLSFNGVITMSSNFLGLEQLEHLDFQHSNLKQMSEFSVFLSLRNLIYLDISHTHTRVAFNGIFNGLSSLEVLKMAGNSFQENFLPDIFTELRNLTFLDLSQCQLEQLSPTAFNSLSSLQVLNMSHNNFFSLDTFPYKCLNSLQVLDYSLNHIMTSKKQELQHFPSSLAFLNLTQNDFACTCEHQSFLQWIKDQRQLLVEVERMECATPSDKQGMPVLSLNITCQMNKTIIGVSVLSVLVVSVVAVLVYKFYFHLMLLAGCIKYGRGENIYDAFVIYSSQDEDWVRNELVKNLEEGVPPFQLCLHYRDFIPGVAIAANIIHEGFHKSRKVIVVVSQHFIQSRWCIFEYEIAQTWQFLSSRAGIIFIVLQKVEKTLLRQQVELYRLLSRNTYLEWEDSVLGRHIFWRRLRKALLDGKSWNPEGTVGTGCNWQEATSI

On to `CCCCNc1nc(N)nc(-c2ccccc2)c1CCCCN`, for which the outcome in assay [1], in assay [2], in assay [3], in assay [4], in assay [5] and in assay [6] was inactive.

On to `CCCCNc1cc(-c2ccccc2)nc(N)n1`, for which the outcome in assay [1], in assay [2], in assay [3], in assay [4], in assay [5] and in assay [6] was inactive.

For `CCCCNc1nc(N)nc(C)c1CCCCN`, the concentration for a half-maximal effect (EC50) on Toll-like receptor 8 is 9.26 µM. Further, the outcome in assay [2] was Active. Also, the result in assay [3], in assay [4], in assay [5] and in assay [6] was inactive.

Turning to `CCCCNc1nc(N)nc(C)c1I`, the outcome in assay [1], in assay [2] and in assay [6] was Active. The outcome in assay [3], in assay [4] and in assay [5] was inactive.

With `CCCCCn1c(N)nc2c(C)cccc21`, the outcome in assay [1] and in assay [6] was Active. Further, the result in assay [3], in assay [4] and in assay [5] was inactive.
